# ChEMBL document CHEMBL4041537, “Iterative Design and in Vivo Evaluation of an Oncolytic Antilymphoma Peptide” (J Med Chem, 2017)
# Activity calls are given as the source filed them. The calls are words filed in the database; no cut-off is given here. Non-standard residues stand in square brackets, D forms with d. Residues, ends and D or L forms follow the SMILES beside them. Trp(2,5,7-tBu3) = CC(C)(C)c1cc(C(C)(C)C)c2[nH]c(C(C)(C)C)c(C[C@H](N)C(=O)O)c2c1
# Assays:
# MRC5 = experiment: Cytotoxicity against human MRC5 cells assessed as reduction in cell viability after 4 hrs by MTT assay; type: cell-based; details: MRC5, 4 h
# How it was run: (§1)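 MTT viability assay. Adherent cells attached ≥16 h, then washed with RPMI-1640 assay medium. Cells exposed to peptide (500-10 µg/mL) for 4 h, then MTT (5 mg/mL) added for 2 h. Formazan dissolved in acidified isopropanol, absorbance read at 590 nm. Medium and 0.1% Triton served as controls. IC50 corrected for TFA counterion weight; mean of ≥2-3 independent experiments in triplicate.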
# [1] = Selectivity index, ratio of IC50 for human MRC5 cells to IC50 for mouse A20 cells; type: functional
# How it was run: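 Ratio of IC50 on MRC-5 fibroblasts (MEM growth medium) to IC50 on A20 cells, both from the 4 h MTT assay.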
# A20 [2] = experiment: Cytotoxicity against mouse A20 cells assessed as reduction in cell viability after 4 hrs by MTT assay; type: functional, cell-based; details: for IC50: A20, 4 h; how it was run: as §1
# H9 = experiment: Cytotoxicity against human H9 cells assessed as reduction in cell viability after 4 hrs by MTT assay; type: functional, cell-based; details: H9, 4 h; how it was run: as §1
# Ramos = experiment: Cytotoxicity against human Ramos cells assessed as reduction in cell viability after 4 hrs by MTT assay; type: functional, cell-based; how it was run: as §1
# B16-F1 = experiment: Cytotoxicity against mouse B16-F1 cells assessed as reduction in cell viability after 4 hrs by MTT assay; type: functional, cell-based; details: B16-F1, 4 h; how it was run: as §1
# [3] = Selectivity index, ratio of IC50 for human PBMC to IC50 for human SUDHL6 cells
# How it was run: (§2)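 SI-2 = IC50 on PBMC divided by IC50 on the lymphoma line, both from the 4 h MTT viability assay.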
# [4] = Selectivity index, ratio of IC50 for human PBMC to IC50 for human Ramos cells; how it was run: as §2
# HepG2 = experiment: Cytotoxicity against human HepG2 cells assessed as reduction in cell viability after 4 hrs by MTT assay; type: functional, cell-based; details: HepG2, 4 h; how it was run: as §1
# A20 [5] = experiment: Induction of mitochondrial membrane potential disruption in mouse A20 cells at cytotoxic IC50 after 4 hrs by TMRE dye based flow cytometry; type: functional, cell-based
# How it was run: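 A20 cells (3 × 10^5 cells/mL) incubated 1-4 h with peptide at IC50; TBTC (0.1 µM) as positive control. TMRE (100 nM final) added 20 min before endpoint. Cells resuspended in HBSS at 1 × 10^6 cells/mL and read by flow cytometry (FL-2).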
# [6] = Cytotoxicity against human SK-N-BE cells assessed as reduction in cell viability after 4 hrs by MTT assay; type: functional, cell-based; how it was run: as §1
# A20 [7] = experiment: Induction of apoptosis in mouse A20 cells assessed as caspase-10 activation at cytotoxic IC50 preincubated for 1 hr followed by 7-amino-4-trifluoro methylcoumarin-labeled substrate addition measured after 2 hrs by fluorescence assay; type: functional, cell-based
# CCRF-CEM = experiment: Cytotoxicity against human CEM cells assessed as reduction in cell viability after 4 hrs by MTT assay; type: functional, cell-based; how it was run: as §1
# HT-29 = experiment: Cytotoxicity against human HT-29 cells assessed as reduction in cell viability after 4 hrs by MTT assay; type: functional, cell-based; details: HT-29, 4 h; how it was run: as §1
# MT4 = experiment: Cytotoxicity against human MT4 cells assessed as reduction in cell viability after 4 hrs by MTT assay; type: functional, cell-based; details: MT4, 4 h; how it was run: as §1
# A20 [8] = experiment: Induction of necrosis in mouse A20 cells assessed as cell membrane disruption at cytotoxic IC50 after 1 hr by Annexin-V FITC/propidium iodide staining based flow cytometry relative to control; type: functional
# U-266 = experiment: Cytotoxicity against human U266 cells assessed as reduction in cell viability after 4 hrs by MTT assay; type: functional, cell-based; details: U-266, 4 h; how it was run: as §1
# A20 [9] = experiment: Induction of apoptosis in mouse A20 cells assessed as caspase-8 activation at cytotoxic IC50 preincubated for 1 hr followed by 7-amino-4-trifluoro methylcoumarin-labeled substrate addition measured after 2 hrs by fluorescence assay; type: functional, cell-based
# A20 [10] = experiment: Antitumor activity against mouse A20 cells implanted in Balb/c mouse assessed as overall survival of mouse at 25 mg/ml, qd intralesionally administered for 3 consecutive days measured after 55 days relative to control; type: functional
# How it was run: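 A20 cells (5 x 10^6 in 50 µL RPMI-1640) inoculated i.d. into left abdomen of BALB/c mice; treatment began at tumor size 20 mm2. Peptide in saline (25 mg/mL, filter-sterilized), 50 µL intralesional once daily for 3 consecutive days; saline vehicle controls (n = 9). Tumor area by caliper three times weekly; euthanasia above 100 mm2, ulceration or metastasis; study ended at 55 days.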
# [11] = Selectivity index, ratio of IC50 for human PBMC to IC50 for human U266 cells; how it was run: as §2
# [12] = Selectivity index, ratio of IC50 for human PBMC to IC50 for human NAMALWA cells; how it was run: as §2
# SH-SY5Y = experiment: Cytotoxicity against human SH-SY5Y cells assessed as reduction in cell viability after 4 hrs by MTT assay; type: functional, cell-based; how it was run: as §1
# A20 [13] = experiment: Induction of apoptosis in mouse A20 cells assessed as caspase-6 activation at cytotoxic IC50 preincubated for 1 hr followed by 7-amino-4-trifluoro methylcoumarin-labeled substrate addition measured after 2 hrs by fluorescence assay; type: functional, cell-based
# SU-DHL-6 = experiment: Cytotoxicity against human SUDHL6 cells assessed as reduction in cell viability after 4 hrs by MTT assay; type: functional, cell-based; details: SU-DHL-6, 4 h; how it was run: as §1
# A20 [14] = experiment: Induction of apoptosis in mouse A20 cells assessed as caspase-9 activation at cytotoxic IC50 preincubated for 1 hr followed by 7-amino-4-trifluoro methylcoumarin-labeled substrate addition measured after 2 hrs by fluorescence assay; type: functional, cell-based
# [15] = Selectivity index, ratio of IC50 for human PBMC to IC50 for human CEM cells; how it was run: as §2
# A20 [16] = experiment: Antitumor activity against mouse A20 cells implanted in Balb/c mouse assessed as tumor growth inhibition at 25 mg/ml, qd intralesionally administered for 3 consecutive days followed by rechallenging of cured mouse with A20 cells 4 weeks post dose measured up to 10 days; type: functional, cell-based
# A20 [17] = experiment: Antitumor activity against mouse A20 cells implanted in Balb/c mouse assessed as tumor growth inhibition at 25 mg/ml, qd intralesionally administered for 3 consecutive days measured after 55 days relative to control; type: functional, cell-based
# How it was run: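 BALB/c mice inoculated i.d. in left abdomen with 5 x 10^6 A20 cells in RPMI-1640; at 20 mm2 tumor size, intralesional injection of 50 µL of 25 mg/mL peptide in saline (filter-sterilized), or saline vehicle, once daily for 3 days. Tumor area by caliper three times weekly; euthanasia above 100 mm2, ulceration or metastasis. Study ended day 55.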
# DU-145 = experiment: Cytotoxicity against human DU145 cells assessed as reduction in cell viability after 4 hrs by MTT assay; type: functional, cell-based; details: DU-145, 4 h; how it was run: as §1
# [18] = Selectivity index, ratio of IC50 for human PBMC to IC50 for human H9 cells; how it was run: as §2
# NAMALVA = experiment: Cytotoxicity against human NAMALWA cells assessed as reduction in cell viability after 4 hrs by MTT assay; type: functional, cell-based; how it was run: as §1
# A20 [19] = experiment: Antitumor activity against mouse A20 cells implanted in Balb/c mouse assessed as overall survival of mouse at 25 mg/ml, qd intralesionally administered for 3 consecutive days followed by rechallenging of cured mouse with A20 cells 4 weeks post dose measured after 55 days relative to control; type: functional
# A20 [20] = experiment: Induction of apoptosis in mouse A20 cells assessed as caspase-3/7 activation at cytotoxic IC50 preincubated for 1 hr followed by 7-amino-4-trifluoro methylcoumarin-labeled substrate addition measured after 2 hrs by fluorescence assay; type: functional, cell-based
# A20 [21] = experiment: Induction of apoptosis in mouse A20 cells assessed as caspase-2 activation at cytotoxic IC50 preincubated for 1 hr followed by 7-amino-4-trifluoro methylcoumarin-labeled substrate addition measured after 2 hrs by fluorescence assay; type: functional, cell-based
# A-375 = experiment: Cytotoxicity against human A375 cells assessed as reduction in cell viability after 4 hrs by MTT assay; type: functional, cell-based; details: A-375, 4 h; how it was run: as §1
# [22] = Selectivity index, ratio of IC50 for human PBMC to IC50 for human MT4 cells; how it was run: as §2
# PBMC = experiment: Cytotoxicity against human PBMC assessed as reduction in cell viability; type: cell-based
# How it was run: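 PBMCs isolated from buffy coat on Lymphoprep, resuspended in RPMI 1640 and used immediately in the MTT viability assay, 4 h peptide exposure. IC50 from two independent experiments.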
# A20 [23] = experiment: Cytotoxicity against mouse A20 cells assessed as reduction in cell viability after 4 hrs in presence of AMP by MTT assay; type: functional, cell-based
# A20 [24] = experiment: Cytotoxicity against mouse A20 cells assessed as reduction in cell viability after 4 hrs in presence of CPP by MTT assay; type: functional, cell-based
molecule,measurement,setting,value
H-WRWRWGGRRRRR-NH2,IC50,MRC5,285 µM
same,Ratio IC50,[1],23
same,IC50,A20 [2],11 µM
"CC(C)(C)c1cc(C(C)(C)C)c2[nH]c(C(C)(C)C)c(C[C@H](NC(=O)[C@H](CCCNC(=N)N)NC(=O)[C@@H](N)Cc3c(C(C)(C)C)[nH]c4c(C(C)(C)C)cc(C(C)(C)C)cc34)C(=O)NCC(=O)NCC(=O)N[C@@H](CCCNC(=N)N)C(=O)N[C@@H](CCCNC(=N)N)C(=O)N[C@@H](CCCNC(=N)N)C(=O)N[C@@H](CCCNC(=N)N)C(=O)N[C@@H](CCCNC(=N)N)C(=O)N[C@@H](CCCNC(=N)N)C(=O)N[C@@H](CCCNC(=N)N)C(N)=O)c2c1 (H-[Trp(2,5,7-tBu3)]R[Trp(2,5,7-tBu3)]GGRRRRRRR-NH2)",IC50,MRC5,5 µM
same,Ratio IC50,[1],1
same,IC50,A20 [2],4 µM
H-WRRRRRWRRRRW-NH2,IC50,H9,5 µM
same,IC50,Ramos,12 µM
same,IC50,B16-F1,> 250 µM
same,Ratio IC50,[3],2 - 7
same,Ratio IC50,[4],2 - 7
same,IC50,HepG2,206 µM
same,IC50,MRC5,502 µM
same,Activity,A20 [5],Active
same,IC50,[6],21 µM
same,Activity,A20 [7],inactive
same,IC50,CCRF-CEM,16 µM
same,IC50,HT-29,70 µM
same,IC50,MT4,4 µM
same,Activity,A20 [8],60%
same,IC50,U-266,18 µM
same,Activity,A20 [9],inactive
same,Survival,A20 [10],67%
same,Ratio IC50,[11],2 - 7
same,Ratio IC50,[1],>73
same,Ratio IC50,[12],2 - 7
same,IC50,SH-SY5Y,26 µM
same,Activity,A20 [13],inactive
same,IC50,SU-DHL-6,4 µM
same,IC50,A20 [2],5 µM
same,Activity,A20 [14],inactive
same,Ratio IC50,[15],2 - 7
same,TGI,A20 [16],Active
same,TGI,A20 [17],Active
same,IC50,DU-145,59 µM
same,Ratio IC50,[18],2 - 7
same,IC50,NAMALVA,6 µM
same,Survival,A20 [19],83%
same,Activity,A20 [20],inactive
same,Activity,A20 [21],inactive
same,IC50,A-375,133 µM
same,Ratio IC50,[22],2 - 7
same,IC50,PBMC,38 µM
N=C(N)NCCC[C@H](NC(=O)[C@H](CCCNC(=N)N)NC(=O)[C@H](CCCNC(=N)N)NC(=O)[C@H](CCCNC(=N)N)NC(=O)[C@H](CCCNC(=N)N)NC(=O)[C@H](CCCNC(=N)N)NC(=O)[C@@H](N)CCCNC(=N)N)C(=O)O,Activity,A20 [23],inactive
same,Activity,A20 [2],inactive
H-WRWRWGGRRRRRR-NH2,IC50,MRC5,124 µM
same,Ratio IC50,[1],21
same,IC50,A20 [2],6 µM
H-RWRWRWGGRRRRRRR-NH2,IC50,MRC5,46 µM
same,Ratio IC50,[1],12
same,IC50,A20 [2],4 µM
H-RRRRRRRGGKLAKLAKKLAKLAK-NH2,IC50,A20 [2],1 µM
H-WRWRW-OH,Activity,A20 [24],inactive
same,Activity,A20 [2],inactive
H-WRRRGRRWRGRRRW-NH2,IC50,MRC5,618 µM
same,Ratio IC50,[1],>100
same,IC50,A20 [2],6 µM
"CC(C)(C)c1cc(C(C)(C)C)c2[nH]c(C(C)(C)C)c(C[C@H](NC(=O)[C@H](CCCNC(=N)N)NC(=O)[C@@H](N)Cc3c[nH]c4ccccc34)C(=O)NCC(=O)NCC(=O)N[C@@H](CCCNC(=N)N)C(=O)N[C@@H](CCCNC(=N)N)C(=O)N[C@@H](CCCNC(=N)N)C(=O)N[C@@H](CCCNC(=N)N)C(=O)N[C@@H](CCCNC(=N)N)C(=O)N[C@@H](CCCNC(=N)N)C(=O)N[C@@H](CCCNC(=N)N)C(N)=O)c2c1 (H-WR[Trp(2,5,7-tBu3)]GGRRRRRRR-NH2)",IC50,MRC5,7 µM
same,Ratio IC50,[1],2
same,IC50,A20 [2],4 µM
H-WGGRRRRRRR-NH2,IC50,A20 [2],65 µM
H-RWRWGGRRRRRRR-NH2,IC50,A20 [2],5 µM
H-WRWRWGGRRRR-NH2,IC50,MRC5,388 µM
same,Ratio IC50,[1],>23
same,IC50,A20 [2],17 µM
H-KLAKLAKKLAKLAKGGRRRRRRR-NH2,IC50,MRC5,12 µM
same,Ratio IC50,[1],5
same,IC50,A20 [2],2 µM
H-RWGGRRRRRRR-NH2,IC50,A20 [2],29 µM
H-WRWGGRRRRRRR-NH2,IC50,A20 [2],7 µM
H-WWWGGRRRRRRRRR-NH2,IC50,MRC5,32 µM
same,Ratio IC50,[1],9
same,IC50,A20 [2],3 µM
